Results as given in ChEMBL document CHEMBL1125815, “2-Phenyl-3H-imidazo[4,5-b]pyridine-3-acetamides as non-benzodiazepine anticonvulsants and anxiolytics” (J Med Chem, 1991).

Tested on: Mus musculus
Experiment: Anticonvulsant activity against picrotoxin-induced clonic seizures in mice at 3.2 mg/kg sc
Format: functional
Details: route subcutaneous

SMILES | ED50
O=C1NC(=O)C(c2ccccc2)(c2ccccc2)N1 [PHENYTOIN] | > 100 mg/kg
NC(=O)Cn1c(-c2ccc(Cl)cc2)nc2cccnc21 | 211 mg/kg
CCC1(c2ccccc2)C(=O)NC(=O)NC1=O [PHENOBARBITAL] | 27.5 mg/kg

Organism: Mus musculus
Experiment: Potentiation of ethanol (EtOH) induced sleep time in mice
Format: functional
Details: read-out: MED
How it was run: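 Compound given orally; the minimal effective dose (mg/kg po) for potentiating ethanol-induced sleep time in mice was reported.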

SMILES | minimal effective dose
CN1C(=O)CN=C(c2ccccc2)c2cc(Cl)ccc21 [DIAZEPAM] | 2.5 mg/kg
Cc1ccc(-c2nc3ccc(Cl)nc3n2CC(=O)N(C)C)cc1 | 10 mg/kg

Organism: Mus musculus
Experiment: (§1) Neurotoxicity against mice in rotarod test
Format: toxicity, organism-based
Details: in vivo
How it was run: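 Groups of five randomly selected mice were dosed 30 min before being placed on a knurled 28-mm rod rotating at 6 rpm. Failure to stay on the rod for 1 min was scored as neurotoxic. ED50 (mg/kg ip) and confidence limits came from probit analysis.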

SMILES | ED50
CN1C(=O)CN=C(c2ccccc2)c2cc(Cl)ccc21 [DIAZEPAM] | 1.7 mg/kg
Cc1ccc(-c2nc3ccc(Cl)nc3n2CC(=O)N(C)C)cc1 | 15.2 mg/kg

Tested on: Mus musculus
Experiment: Compound was tested for anticonvulsant activity against pentylenetetrazole-induced clonic seizures in mice at 80 mg/kg sc
Format: functional
Details: route subcutaneous
How it was run: (§2)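 Female adult ICR mice, groups of eight, given test compound ip (100 mg/kg screen) in 0.5% aqueous methylcellulose or vehicle. Challenged 30 min later with pentyletetrazole 80 mg/kg sc and scored for clonic seizures.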

SMILES | ED50
O=C1NC(=O)C(c2ccccc2)(c2ccccc2)N1 [PHENYTOIN] | > 300 mg/kg
CCC1(c2ccccc2)C(=O)NC(=O)NC1=O [PHENOBARBITAL] | 13.2 mg/kg
CCCC(CCC)C(=O)O [VALPROIC ACID] | 149 mg/kg
CCC1(C)CC(=O)NC1=O (stereo not drawn) [ETHOSUXIMIDE] | 130 mg/kg

Tested on: Mus musculus
Experiment: Compound was tested for anticonvulsant activity against pentylenetetrazole-induced clonic seizures in mice; conv = 'convulsant at 10 mg/kg'
Format: functional, organism-based
Set-up: dose 10 mg/kg
Details: not given
How it was run: as §2

SMILES | ED50
CN(C)C(=O)Cn1c(-c2ccc(Cl)cc2Cl)nc2cccnc21 | Convulsant

Organism: Mus musculus
Experiment: Compound was tested for anticonvulsant activity against maximal electroshock-induced […] seizures in mice at 50mA, 200 ms
Format: functional
Details: not given

SMILES | ED50
NC(=O)Cn1c(-c2ccc(Cl)cc2)nc2cccnc21 | 329 mg/kg
CCC1(c2ccccc2)C(=O)NC(=O)NC1=O [PHENOBARBITAL] | 21.8 mg/kg
CCCC(CCC)C(=O)O [VALPROIC ACID] | 272 mg/kg
CCC1(C)CC(=O)NC1=O (stereo not drawn) [ETHOSUXIMIDE] | > 1000 mg/kg

Tested on: Mus musculus
Experiment: Compound was tested for anticonvulsant activity against bicuculline-induced clonic seizures in mice at 2.7 mg/kg sc
Format: functional
Details: route subcutaneous

SMILES | ED50
O=C1NC(=O)C(c2ccccc2)(c2ccccc2)N1 [PHENYTOIN] | > 100 mg/kg
NC(=O)Cn1c(-c2ccc(Cl)cc2)nc2cccnc21 | 174 mg/kg
CCC1(c2ccccc2)C(=O)NC(=O)NC1=O [PHENOBARBITAL] | 37.7 mg/kg

Tested on: not listed separately
Experiment: as §1
Format: toxicity, organism-based
Details: mouse, in vivo
How it was run: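 Mice in groups of five, dosed ip 30 min before being placed on a knurled 28 mm rod rotating at 6 rpm. Failure to stay on for 1 min was scored as neurotoxic. ED50 and confidence limits were obtained by probit analysis.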

SMILES | TD50
NC(=O)Cn1c(-c2ccc(Cl)cc2)nc2cccnc21 | > 1000 mg/kg

Organism: Rattus norvegicus
Experiment: Ratio of IC50 values for [3H]-Ro- 15-1788 binding in absence and presence of added GABA (rat cerebral cortex)
Format: functional
Details: not given
How it was run: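 Rat cerebral cortex membranes. IC50 for displacement of [3H]Ro 15-1788 was measured without and with excess added GABA. The ratio of the two IC50 values served as the index of agonist efficacy.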

SMILES | GABA shift
Cc1ccc(-c2nc3ccc(Cl)nc3n2CC(=O)N(C)C)cc1 | 3.06

Biological target: GABA-A receptor; anion channel
Experiment: Displacement of [3H]flunitrazepam from GABA-A benzodiazepine receptor of rat cerebral cortex membrane
Format: tissue-based
Details: not given
How it was run: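 Rat cerebral cortex P2+P3 membranes (fresh tissue, two freeze-thaw-wash cycles to remove endogenous GABA), 0.4 mg protein. Incubated with 1 nM [3H]flunitrazepam and six concentrations (1 × 10^-5 – 1 × 10^-10 M) for 30 min at 4 °C. Filtered on GF/b filters and counted. […] IC50 from log-logit regression, mean of replicates.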

SMILES | IC50
CN(C)C(=O)Cn1c(-c2ccc(Cl)cc2)nc2cnccc21 | > 10 µM
CN(C)C(=O)Cn1c(-c2ccc(Br)s2)nc2cccnc21 | 2.5 µM
Cc1ccc(-c2nc3cccnc3n2CC(N)=O)cc1 | 4.5 µM
CN(C)C(=O)Cn1c(-c2ccc(Br)o2)nc2cccnc21 | 0.2 µM
CN(C)C(=O)CCn1c(-c2ccc(Cl)cc2)nc2cccnc21 | 9.3 µM
CN(C)C(=O)Cn1c(-c2ccc(Cl)cc2)nc2cc(Cl)cnc21 | > 10 µM
CN(C)C(=O)Cn1c(-c2ccco2)nc2cccnc21 | > 10 µM
CCCN(CCC)C(=O)Cn1c(-c2ccc(Cl)cc2)nc2ncccc21 | > 10 µM
O=C(Cn1c(-c2ccc(Cl)cc2)nc2cccnc21)N1CCCCC1 | 2.7 µM
CN(C)CCN(C)C(=O)Cn1c(-c2ccc(Cl)cc2)nc2cccnc21 | > 10 µM
CCCN(CCC)C(=O)Cn1c(-c2ccc(Cl)cc2)nc2cccnc21 | 0.38 µM
O=C(Cn1c(-c2ccc(Cl)cc2)nc2cccnc21)Nc1ccncc1 | 0.47 µM
CN(C)CCNC(=O)Cn1c(-c2ccc(Cl)cc2)nc2cccnc21 | > 10 µM
Cc1ccc2nc(-c3ccc(Cl)cc3)n(CC(=O)N(C)C)c2n1 | 0.88 µM
CCCN(C)C(=O)Cn1c(-c2ccc(Cl)cc2)nc2cccnc21 | 0.68 µM
C[C@H](C(=O)N(C)C)n1c(-c2ccc(Cl)cc2)nc2cccnc21 | > 10 µM

SMILES | IC50
CN(C)C(=O)Cn1c(-c2ccsc2)nc2cccnc21 | > 10 µM
O=C(Cn1c(-c2ccc(Cl)cc2)nc2cccnc21)Nc1ccccc1 | > 10 µM
CCCCN(CCCC)C(=O)Cn1c(-c2ccc(Cl)cc2)nc2cccnc21 | 0.9 µM
CNC1=Nc2ccc(Cl)cc2C(c2ccccc2)=[N+]([O-])C1 [CHLORDIAZEPOXIDE] | 0.71 µM
CCCN(CCC)C(=O)Cn1c(-c2ccc(Cl)cc2)nc2ccccc21 | 2.7 µM
Cc1ccc(-c2nc3cccnc3n2CC(=O)N(C)C)cc1 | 1.75 µM
CN(C)CCCNC(=O)Cn1c(-c2ccc(Cl)cc2)nc2cccnc21 | > 10 µM
CN(C)C(=O)Cn1c(Cc2ccc(Cl)cc2)nc2cccnc21 | > 10 µM
C[C@@H](C(=O)N(C)C)n1c(-c2ccc(Cl)cc2)nc2cccnc21 | > 10 µM
CC(=O)NCCNC(=O)Cn1c(-c2ccc(Cl)cc2)nc2cccnc21 | 7.2 µM
CN(C)C(=O)Cn1c(-c2ccc(Cl)cc2)nc2cccnc21 | 3.6 µM
CC(=O)N1CCN(C(=O)Cn2c(-c3ccc(Cl)cc3)nc3cccnc32)CC1 | 6.4 µM
NC(=O)Cn1c(-c2ccc(Cl)cc2)nc2cccnc21 | 8 µM
CN(C)C(=O)Cn1c(-c2ccc(Cl)cc2Cl)nc2cccnc21 | > 10 µM
Cc1ccc(-c2nc3ccc(Cl)nc3n2CC(=O)N(C)C)cc1 | 0.15 µM

Tested on: Mus musculus
Experiment: Compound was tested for anticonvulsant activity against pentylenetetrazole-induced clonic seizures in mice on intraperitoneal administration
Format: functional
Details: ip
How it was run: as §2

SMILES | ED50
CN(C)C(=O)Cn1c(-c2ccc(Br)s2)nc2cccnc21 | 100 mg/kg
CCCCN(CCCC)C(=O)Cn1c(-c2ccc(Cl)cc2)nc2cccnc21 | 38 mg/kg
CN(C)C(=O)Cn1c(-c2ccc(Cl)cc2)nc2cccnc21 | 4.1 mg/kg
CC(=O)N1CCN(C(=O)Cn2c(-c3ccc(Cl)cc3)nc3cccnc32)CC1 | 100 mg/kg

Organism: Mus musculus
Experiment: Anxiolytic activity by light/dark exploratory behavioral test in mice
Format: functional
Details: not given
How it was run: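 Mice were dosed 30 min before testing, then placed individually in a two-compartment light/dark activity chamber and left undisturbed for 5 min. Time spent in each compartment was compared with vehicle-treated mice by Dunnett's t test. Minimal effective dose and sedative dose reported in mg/kg ip.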

SMILES | Sedative dose
CN1C(=O)CN=C(c2ccccc2)c2cc(Cl)ccc21 [DIAZEPAM] | 10 mg/kg
Cc1ccc(-c2nc3ccc(Cl)nc3n2CC(=O)N(C)C)cc1 | 5.62 mg/kg

Same assay, conditions: read-out: MED

SMILES | minimal effective dose
CN1C(=O)CN=C(c2ccccc2)c2cc(Cl)ccc21 [DIAZEPAM] | 1 mg/kg
Cc1ccc(-c2nc3ccc(Cl)nc3n2CC(=O)N(C)C)cc1 | 0.1 mg/kg

Organism: Mus musculus
Experiment: Anticonvulsant activity against pentylenetetrazole-induced clonic seizures in mice
Format: functional
Details: Mus musculus; read-out: ED50
How it was run: as §2

SMILES | ED50
Cc1ccc(-c2nc3cccnc3n2CC(N)=O)cc1 | 50.5 mg/kg
CN(C)C(=O)Cn1c(-c2ccc(Br)o2)nc2cccnc21 | 100 mg/kg
CN(C)C(=O)CCn1c(-c2ccc(Cl)cc2)nc2cccnc21 | 29.4 mg/kg
CN(C)C(=O)Cn1c(-c2ccc(Cl)cc2)nc2cc(Cl)cnc21 | 56.2 mg/kg
CN(C)C(=O)Cn1c(-c2ccco2)nc2cccnc21 | > 100 mg/kg
O=C(Cn1c(-c2ccc(Cl)cc2)nc2cccnc21)N1CCCCC1 | 56.2 mg/kg
CN(C)CCN(C)C(=O)Cn1c(-c2ccc(Cl)cc2)nc2cccnc21 | 100 mg/kg
CCCN(CCC)C(=O)Cn1c(-c2ccc(Cl)cc2)nc2cccnc21 | 11 mg/kg
CN(C)CCNC(=O)Cn1c(-c2ccc(Cl)cc2)nc2cccnc21 | 62 mg/kg
Cc1ccc2nc(-c3ccc(Cl)cc3)n(CC(=O)N(C)C)c2n1 | 2.5 mg/kg
CCCN(C)C(=O)Cn1c(-c2ccc(Cl)cc2)nc2cccnc21 | 11.6 mg/kg
C[C@H](C(=O)N(C)C)n1c(-c2ccc(Cl)cc2)nc2cccnc21 | 43.5 mg/kg
CN(C)C(=O)Cn1c(-c2ccsc2)nc2cccnc21 | 38 mg/kg
CNC1=Nc2ccc(Cl)cc2C(c2ccccc2)=[N+]([O-])C1 [CHLORDIAZEPOXIDE] | 1.9 mg/kg
Cc1ccc(-c2nc3cccnc3n2CC(=O)N(C)C)cc1 | 4.7 mg/kg
CN(C)CCCNC(=O)Cn1c(-c2ccc(Cl)cc2)nc2cccnc21 | 64 mg/kg
CN1C(=O)CN=C(c2ccccc2)c2cc(Cl)ccc21 [DIAZEPAM] | 0.9 mg/kg
C[C@@H](C(=O)N(C)C)n1c(-c2ccc(Cl)cc2)nc2cccnc21 | 31.6 mg/kg
NC(=O)Cn1c(-c2ccc(Cl)cc2)nc2cccnc21 | 4.1 mg/kg
Cc1ccc(-c2nc3ccc(Cl)nc3n2CC(=O)N(C)C)cc1 | 2.7 mg/kg

Organism: Rattus norvegicus
Experiment: Anxiolytic activity by vogel punished drinking test in rats
Format: functional
Details: read-out: MED
How it was run: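 Modified Vogel conflict test. Rats were water-deprived for 48 h with food available. A drinkometer delivered a 0.65 mA shock after every 20th lick during a 3-min session starting at the first shock. Total shocks were compared with vehicle-treated rats by Dunnett's t test. Minimal effective dose reported in mg/kg ip.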

SMILES | minimal effective dose
CN1C(=O)CN=C(c2ccccc2)c2cc(Cl)ccc21 [DIAZEPAM] | 1 mg/kg
Cc1ccc(-c2nc3ccc(Cl)nc3n2CC(=O)N(C)C)cc1 | 1 mg/kg

Tested on: Mus musculus
Experiment: Compound was tested for anticonvulsant activity against pentylenetetrazole-induced clonic seizures in mice at dose 80 mg/kg.
Details: not given

SMILES | ED50
CN1C(=O)CN=C(c2ccccc2)c2cc(Cl)ccc21 [DIAZEPAM] | 0.2 mg/kg
